Numbered stars: 1 amine (or outer) side, 2 acyl side, 3 side chain; on linkers, the order of the positions; unused ones are H or OH. Square brackets hold non-standard residues; d marks the D form. Peptide text beside a SMILES is read from it. * marks the point of attachment. X1 = N[C@@H](Cc1ccccc1)CN(CC(=O)[*:2])[*:1]; Phe(4-F) = N[C@@H](Cc1ccc(F)cc1)C(=O)O; N(NH2)2 = NN(N)*; NHNH2 = NN*
Experiments:
[1] = molecular target: T1, Nociceptin receptor (Homo sapiens, UniProt P41146); assay: Receptor binding affinity for recombinant human N/OFQ peptide receptor (NOP) expressed in chinese hamster ovary cells; format: cell-based, CHO
T1 sequence (P41146 whole entry): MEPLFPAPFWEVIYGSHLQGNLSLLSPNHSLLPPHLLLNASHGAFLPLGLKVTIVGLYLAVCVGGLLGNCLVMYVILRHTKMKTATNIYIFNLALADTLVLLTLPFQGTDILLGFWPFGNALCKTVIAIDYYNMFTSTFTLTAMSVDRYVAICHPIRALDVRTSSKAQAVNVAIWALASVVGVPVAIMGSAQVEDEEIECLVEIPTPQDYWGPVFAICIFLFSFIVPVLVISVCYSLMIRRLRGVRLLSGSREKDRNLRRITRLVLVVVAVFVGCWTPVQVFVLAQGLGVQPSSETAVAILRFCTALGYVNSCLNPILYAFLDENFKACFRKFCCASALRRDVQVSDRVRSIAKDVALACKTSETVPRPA

[2] = molecular target: T1, Nociceptin receptor; assay: Inhibition of forskolin stimulated cAMP levels in CHO cells expressing the human NOP receptor (CHOhNOP)
[3] = molecular target: Nociceptin receptor (Cavia porcellus, UniProt P47748); assay: Inhibition of electrically evoked contraction of guinea pig ileum; format: functional, tissue-based
Nociceptin receptor (Cavia porcellus, UniProt P47748), sequence (P47748 whole entry): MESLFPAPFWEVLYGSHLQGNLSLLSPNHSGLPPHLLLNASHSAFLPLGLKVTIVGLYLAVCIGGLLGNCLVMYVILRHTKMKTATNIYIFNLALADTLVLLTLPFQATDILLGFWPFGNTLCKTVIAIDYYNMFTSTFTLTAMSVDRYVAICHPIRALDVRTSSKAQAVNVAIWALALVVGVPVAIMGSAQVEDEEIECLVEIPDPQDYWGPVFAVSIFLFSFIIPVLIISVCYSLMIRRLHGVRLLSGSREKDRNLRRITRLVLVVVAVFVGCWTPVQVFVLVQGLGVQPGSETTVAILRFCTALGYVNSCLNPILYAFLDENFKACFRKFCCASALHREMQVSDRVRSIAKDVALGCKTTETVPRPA
Method in brief: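 Guinea pig ileum from albino animals (250-300 g), in Krebs at 37 °C under 0.3 g resting tension. Field-stimulated with 1 ms supramaximal pulses at 0.05 Hz; twitches recorded isotonically. After ~1 h equilibration, cumulative concentration-response curves in 0.5 log steps. […] 5-8 experiments.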

[4] = molecular target: Nociceptin receptor (Mus musculus, UniProt P35377); assay: Inhibition of electrically evoked contraction of mouse vas deferens; format: functional
Nociceptin receptor (Mus musculus, UniProt P35377), sequence (P35377 whole entry): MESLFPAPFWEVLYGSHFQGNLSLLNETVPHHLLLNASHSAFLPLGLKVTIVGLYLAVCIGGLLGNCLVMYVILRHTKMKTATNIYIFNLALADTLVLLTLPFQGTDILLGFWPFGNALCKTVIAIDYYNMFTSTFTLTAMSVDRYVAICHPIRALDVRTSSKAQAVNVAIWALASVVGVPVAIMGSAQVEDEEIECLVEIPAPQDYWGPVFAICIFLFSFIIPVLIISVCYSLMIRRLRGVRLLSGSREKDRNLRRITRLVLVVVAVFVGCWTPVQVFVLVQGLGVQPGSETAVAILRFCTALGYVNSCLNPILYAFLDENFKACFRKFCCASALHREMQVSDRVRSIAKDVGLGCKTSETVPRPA
Method in brief: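 Vas deferens from male Swiss mice (25-30 g), in Mg2+-free Krebs at 33 °C under 0.3 g resting tension. Field-stimulated with 1 ms supramaximal pulses at 0.05 Hz; twitches recorded isotonically. After ~1 h equilibration, cumulative concentration-response curves in 0.5 log steps. […] 5-8 experiments.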

[5] = molecular target: Nociceptin receptor (Cavia porcellus) (UniProt P47748); assay: Maximal inhibition of electrically evoked contraction of guinea pig ileum; format: functional, tissue-based
Nociceptin receptor (Cavia porcellus), sequence (P47748 whole entry): as the sequence (P47748 whole entry) above

[6] = molecular target: Nociceptin receptor (Mus musculus) (UniProt P35377); assay: Maximal inhibition of electrically evoked contraction of mouse vas deferens; format: functional, tissue-based
Nociceptin receptor (Mus musculus), sequence (P35377 whole entry): as the sequence (P35377 whole entry) above

[7] = molecular target: Nociceptin receptor (Mus musculus) (UniProt P35377); assay: Antagonistic potency against N/OFQ in electrically evoked contraction of mouse vas deferens at 1 uM; format: functional, tissue-based
Method in brief: (§1)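 Male Swiss mice (25-30 g). Vas deferens in 5 mL baths of Mg2+-free Krebs at 33 °C, 0.3 g tension, field-stimulated with supramaximal 1 ms pulses at 0.05 Hz, isotonic recording.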

[8] = molecular target: Nociceptin receptor (Cavia porcellus) (UniProt P47748); assay: Antagonistic potency against N/OFQ in electrically evoked contractions of guinea pig ileum at 1 uM; format: functional, tissue-based
[9] = molecular target: T1, Nociceptin receptor; assay: Agonist potency against GTPgammaS binding in CHO cell membranes expressing the human NOP receptor (CHOhNOP)
[10] = molecular target: Nociceptin receptor (Mus musculus) (UniProt P35377); assay: Maximal inhibition of electrically evoked contraction of mouse vas deferens; Effect evident only in some tissues; format: functional; settings: filed as agonist
[11] = molecular target: Nociceptin receptor (Mus musculus) (UniProt P35377); assay: Inhibition of electrically evoked contraction of mouse vas deferens; Effect evident only in some tissues; format: functional; settings: filed as agonist
[12] = molecular target: Nociceptin receptor (Cavia porcellus) (UniProt P47748); assay: Inhibition of electrically evoked contraction of guinea pig ileum; Effect evident only in some tissues; format: functional, tissue-based; settings: filed as agonist
[13] = molecular target: Nociceptin receptor (Cavia porcellus) (UniProt P47748); assay: Maximal inhibition of electrically evoked contraction of guinea pig ileum; Effect evident only in some tissues; format: functional, tissue-based; settings: filed as agonist
[14] = molecular target: Nociceptin receptor (Mus musculus) (UniProt P35377); assay: Antagonistic potency against N/OFQ in electrically evoked contraction of mouse vas deferens at 0.1 uM; format: functional, tissue-based; method in brief: as §1

| Compound | Ki [1] | EC50 [2] | EC50 [3] | EC50 [4] | Emax [5] | Emax [6] | pKb [7] | pKb [8] | EC50 [9] | Emax [10] | Activity [11] | Log EC50 [12] | Emax [13] | pKb [14] | pKb ([14]; Cavia porcellus) |
| --- | --- | --- | --- | --- | --- | --- | --- | --- | --- | --- | --- | --- | --- | --- | --- |
| C[C@H](NC(=O)CNC(=O)[C@@H](NC(=O)[C@H](Cc1ccccc1)NC(=O)CNC(=O)CNC(=O)[C@@H](N)Cc1ccccc1)[C@@H](C)O)C(=O)N[C@@H](CCCN=C(N)N)C(=O)N[C@@H](CCCCN)C(=O)N[C@@H](CO)C(=O)N[C@@H](C)C(=O)N[C@@H](CCCN=C(N)N)C(=O)N[C@@H](CCCCN)C(=O)N[C@@H](CCCN=C(N)N)C(=O)N[C@@H](CCCCN)C(=O)N[C@@H](CC(N)=O)C(=O)N[C@@H](CCC(N)=O)C(N)=O | 0.00692 nM | 0.1 nM | 1.12 nM | 0.759 nM |  |  |  |  |  |  |  |  |  |  |  |
| CC(C)C[C@H](NC(=O)[C@H](CCCCN)NC(=O)[C@H](CCCN=C(N)N)NC(=O)[C@H](C)NC(=O)[C@H](CO)NC(=O)[C@H](CCCCN)NC(=O)[C@H](CCCN=C(N)N)NC(=O)[C@H](C)NC(=O)CNC(=O)[C@@H](NC(=O)[C@H](Cc1ccc(F)cc1)NC(=O)CNC(=O)CNC(=O)[C@@H](N)Cc1ccccc1)[C@@H](C)O)C(=O)N[C@@H](C)C(=O)N[C@@H](CC(N)=O)C(=O)N[C@@H](CCC(N)=O)C(N)=O |  |  | 1.86 nM | 2.57 nM | 56% | 92% |  |  |  |  |  |  |  |  |  |
| CC(C)C[C@H](NC(=O)[C@H](CCCCN)NC(=O)[C@H](CCCN=C(N)N)NC(=O)[C@H](C)NC(=O)[C@H](CO)NC(=O)[C@H](CCCCN)NC(=O)[C@H](CCCN=C(N)N)NC(=O)[C@H](C)NC(=O)CNC(=O)[C@@H](NC(=O)[C@H](Cc1ccccc1)NC(=O)CNC(=O)CNC[C@@H](N)Cc1ccccc1)[C@@H](C)O)C(=O)N[C@@H](C)C(=O)N[C@@H](CC(N)=O)C(=O)N[C@@H](CCC(N)=O)C(N)=O (H-[X1]GFTGARKSARKLANQ-NH2) | 0.129 nM | 0.759 nM |  |  |  |  | 7.17 | 6.65 | 5.25 nM | Agonist | Agonist | Agonist | Agonist |  |  |
| C[C@H](NC(=O)CNC(=O)[C@@H](NC(=O)[C@H](Cc1ccc(F)cc1)NC(=O)CNC(=O)CNC[C@@H](N)Cc1ccccc1)[C@@H](C)O)C(=O)N[C@@H](CCCN=C(N)N)C(=O)N[C@@H](CCCCN)C(=O)N[C@@H](CO)C(=O)N[C@@H](C)C(=O)N[C@@H](CCCN=C(N)N)C(=O)N[C@@H](CCCCN)C(=O)N[C@@H](CCCN=C(N)N)C(=O)N[C@@H](CCCCN)C(=O)N[C@@H](CC(N)=O)C(=O)N[C@@H](CCC(=O)N(N)N)C(=O)NN (H-[X1]G[Phe(4-F)]TGARKSARKRKNE(N(NH2)2)-NHNH2) |  |  |  |  |  | 53% |  |  |  |  |  | Agonist | Agonist | 9.2 | 8.48 |
| CC(C)C[C@H](NC(=O)[C@H](CCCCN)NC(=O)[C@H](CCCNC(=N)N)NC(=O)[C@H](C)NC(=O)[C@H](CO)NC(=O)[C@H](CCCCN)NC(=O)[C@H](CCCNC(=N)N)NC(=O)[C@H](C)NC(=O)CNC(=O)[C@@H](NC(=O)[C@H](Cc1ccccc1)NC(=O)CNC(=O)CNC(=O)[C@@H](N)Cc1ccccc1)[C@@H](C)O)C(=O)N[C@@H](C)C(=O)N[C@@H](CC(N)=O)C(=O)N[C@@H](CCC(N)=O)C(=O)O |  |  |  |  | 58% | 95% |  |  |  |  |  |  |  |  |  |
| CC(C)C[C@H](NC(=O)[C@H](CCCCN)NC(=O)[C@H](CCCN=C(N)N)NC(=O)[C@H](C)NC(=O)[C@H](CO)NC(=O)[C@H](CCCCN)NC(=O)[C@H](CCCN=C(N)N)NC(=O)[C@H](C)NC(=O)CNC(=O)[C@@H](NC(=O)[C@H](Cc1ccc(F)cc1)NC(=O)CNC(=O)CNC[C@@H](N)Cc1ccccc1)[C@@H](C)O)C(=O)N[C@@H](C)C(=O)N[C@@H](CC(N)=O)C(=O)N[C@@H](CCC(N)=O)C(N)=O (H-[X1]G[Phe(4-F)]TGARKSARKLANQ-NH2) | 0.0479 nM | 0.479 nM |  |  |  |  | 7.9 | 8.32 | 0.813 nM | Agonist | Agonist | Agonist | Agonist |  |  |
| C[C@H](NC(=O)CNC(=O)[C@@H](NC(=O)[C@H](Cc1ccc(F)cc1)NC(=O)CNC(=O)CNC(=O)[C@@H](N)Cc1ccccc1)[C@@H](C)O)C(=O)N[C@@H](CCCNC(=N)N)C(=O)N[C@@H](CCCCN)C(=O)N[C@@H](CO)C(=O)N[C@@H](C)C(=O)N[C@@H](CCCNC(=N)N)C(=O)N[C@@H](CCCCN)C(=O)N[C@@H](CCCNC(=N)N)C(=O)N[C@@H](CCCCN)C(=O)N[C@@H](CC(N)=O)C(=O)N[C@@H](CCC(N)=O)C(N)=O | 0.00479 nM |  | 1.05 nM | 0.437 nM |  |  |  |  |  |  |  |  |  |  |  |
| C[C@H](NC(=O)CNC(=O)[C@@H](NC(=O)[C@H](Cc1ccccc1)NC(=O)CNC(=O)CNC[C@@H](N)Cc1ccccc1)[C@@H](C)O)C(=O)N[C@@H](CCCN=C(N)N)C(=O)N[C@@H](CCCCN)C(=O)N[C@@H](CO)C(=O)N[C@@H](C)C(=O)N[C@@H](CCCN=C(N)N)C(=O)N[C@@H](CCCCN)C(=O)N[C@@H](CCCN=C(N)N)C(=O)N[C@@H](CCCCN)C(=O)N[C@@H](CC(N)=O)C(=O)N[C@@H](CCC(=O)N(N)N)C(=O)NN (H-[X1]GFTGARKSARKRKNE(N(NH2)2)-NHNH2) |  |  |  |  |  |  | 8.04 | 7.47 |  | Agonist | Agonist | Agonist | Agonist |  |  |

From ChEMBL document CHEMBL1142699 (J Med Chem, 2005)
